Measurements reported in ChEMBL document CHEMBL1151198, “A new antimalarial quassinoid from Simaba orinocensis” (J Nat Prod, 2004).
≈ marks a conversion by molar mass, not a printed value. Calls of active or inactive are those of the source. The rule behind the calls is not given here.

Tests used:
[1] = tested on: Leishmania donovani; assay: Antileishmanial activity against Leishmania donovani promastigotes after 48 hrs by alamar blue assay; type: functional, organism-based
[2] = Inhibition of protein biosynthesis in mouse Krebs cells assessed as firefly luciferase activity at 10 uM after 1 hr by translation assay relative to control; type: functional
Outline: (§1)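 In vitro Krebs cell translation system read by firefly and renilla luciferase. Compounds at 10 or 2 µM; anisomycin 10 µM as reference and 0.5% DMSO as vehicle control. Values are average luciferase activity relative to control.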

[3] = Inhibition of protein biosynthesis in mouse Krebs cells assessed as renilla luciferase activity at 2 uM after 1 hr by translation assay relative to control; type: functional; outline: as §1
[4] = tested on: HeLa; assay: Inhibition of translation in human HeLa cells at 2 uM by 35S-methionine metabolic labeling study; type: functional, cell-based
[5] = tested on: HeLa; assay: Inhibition of protein synthesis in human HeLa cells assessed as translation at 2 uM by [35S]methionine metabolic labeling study; type: functional; design: scale not given: the % may be the effect or the level left
[6] = tested on: Plasmodium falciparum; assay: Antimalarial activity against chloroquine-sensitive Plasmodium falciparum D6 by LDH assay; type: functional, organism-based
[7] = Inhibition of protein biosynthesis in mouse Krebs cells assessed as renilla luciferase activity at 10 uM after 1 hr by translation assay relative to control; type: functional; outline: as §1
[8] = tested on: HeLa; assay: Inhibition of translation in human HeLa cells at 10 uM by 35S-methionine metabolic labeling study; type: functional, cell-based
[9] = Inhibition of protein biosynthesis in mouse Krebs cells assessed as firefly luciferase activity at 2 uM after 1 hr by translation assay relative to control; type: functional; outline: as §1
[10] = tested on: Plasmodium falciparum; assay: Antimalarial activity against chloroquine-resistant Plasmodium falciparum W2 by LDH assay; type: functional, organism-based
[11] = tested on: HeLa; assay: Inhibition of protein synthesis in human HeLa cells at 2 uM by [35S]methionine metabolic labeling study; type: functional
[12] = tested on: Vero; assay: Cytotoxicity against african green monkey kidney Vero cells; type: cell-based; conditions: Chlorocebus sabaeus
[13] = tested on: RAW264.7; assay: Inhibition of iNOS production in LPS-activated mouse RAW264.7 cells after 20 hrs; type: functional, cell-based; conditions: RAW264.7, 20 h
Outline: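 iNOS assay in RAW 264.7 cells, with L-NMMA, APDC and dexamethasone as reference inhibitors. IC50 in µg/mL, mean ± SEM of three determinations.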

[14] = Specific index, ratio of IC50 for mouse RAW264.7 to IC50 for iNOS production in mouse RAW264.7
Outline: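 Index calculated as the MTT IC50 in RAW 264.7 cells divided by the iNOS IC50 in the same cells.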

[15] = tested on: RAW264.7; assay: Cytotoxicity against mouse RAW264.7 cells after 2 days by MTT assay; type: cell-based; conditions: RAW264.7, 48 h
Outline: (§2)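 MTT viability assay, run on CHO-ICAM-1 cells and, separately, on RAW 264.7 cells. IC50 in µg/mL, mean ± SEM of three determinations.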

[16] = tested on: SK-OV-3; assay: Cytotoxicity against human SKOV3 cells after 48 hrs by neutral red staining; type: functional, cell-based; conditions: SK-OV-3, 48 h
Outline: (§3)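 Human tumour lines: SK-MEL (malignant melanoma), KB (epidermal carcinoma), BT-549 (ductal carcinoma) and SK-OV-3 (ovary carcinoma). Compounds tested up to a maximum of 10 µg/mL, with doxorubicin as reference. IC50 given in µg/mL as mean ± SEM of three determinations.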

[17] = biological target: Intercellular adhesion molecule (ICAM-1), Integrin alpha-L/beta-2 (Homo sapiens) (UniProt P20701+P05362+P05107); assay: Inhibition of LFA1/ICAM1-mediated HL60 cell aggregation; type: cell-based; conditions: HL-60
Outline: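 Primary screen for LFA-1/ICAM-1-mediated cell aggregation run together with an XTT cell-proliferation read-out. Aggregation potency is reported as a minimum inhibitory concentration in µg/mL.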

[18] = Specific index, ratio of IC50 for human HL60 cells to MIC for LFA1/ICAM1; type: functional, HL-60
Outline: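 Index calculated as XTT-assay IC50 (µg/mL) divided by the MIC from the LFA-1/ICAM-1-mediated aggregation primary screen (µg/mL). XTT IC50 values are given as mean ± SEM of three determinations.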

[19] = tested on: SK-MEL; assay: Cytotoxicity against human SK-MEL cells after 48 hrs by neutral red staining; type: functional, cell-based; outline: as §3
[20] = tested on: BT-549; assay: Cytotoxicity against human BT549 cells after 48 hrs by neutral red staining; type: functional, cell-based; conditions: BT-549, 48 h; outline: as §3
[21] = tested on: HL-60; assay: Cytotoxicity against human HL60 cells by XTT assay; type: cell-based
Outline: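 XTT proliferation read-out combined with the primary assay for inhibitors of LFA-1/ICAM-1-mediated cell aggregation. IC50 in µg/mL, mean ± SEM of three determinations.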

[22] = tested on: KB; assay: Cytotoxicity against human KB cells after 48 hrs by neutral red staining; type: functional, cell-based; outline: as §3
[23] = biological target: Intercellular adhesion molecule (ICAM-1), Integrin alpha-L/beta-2 (Homo sapiens, UniProt P05107+P05362+P20701); assay: Inhibition of LFA1/ICAM1-mediated adhesion of HL60 cells to CHO-ICAM1 cells; type: cell-based, HL-60
Intercellular adhesion molecule (ICAM-1), Integrin alpha-L/beta-2, sequence (P20701 whole entry): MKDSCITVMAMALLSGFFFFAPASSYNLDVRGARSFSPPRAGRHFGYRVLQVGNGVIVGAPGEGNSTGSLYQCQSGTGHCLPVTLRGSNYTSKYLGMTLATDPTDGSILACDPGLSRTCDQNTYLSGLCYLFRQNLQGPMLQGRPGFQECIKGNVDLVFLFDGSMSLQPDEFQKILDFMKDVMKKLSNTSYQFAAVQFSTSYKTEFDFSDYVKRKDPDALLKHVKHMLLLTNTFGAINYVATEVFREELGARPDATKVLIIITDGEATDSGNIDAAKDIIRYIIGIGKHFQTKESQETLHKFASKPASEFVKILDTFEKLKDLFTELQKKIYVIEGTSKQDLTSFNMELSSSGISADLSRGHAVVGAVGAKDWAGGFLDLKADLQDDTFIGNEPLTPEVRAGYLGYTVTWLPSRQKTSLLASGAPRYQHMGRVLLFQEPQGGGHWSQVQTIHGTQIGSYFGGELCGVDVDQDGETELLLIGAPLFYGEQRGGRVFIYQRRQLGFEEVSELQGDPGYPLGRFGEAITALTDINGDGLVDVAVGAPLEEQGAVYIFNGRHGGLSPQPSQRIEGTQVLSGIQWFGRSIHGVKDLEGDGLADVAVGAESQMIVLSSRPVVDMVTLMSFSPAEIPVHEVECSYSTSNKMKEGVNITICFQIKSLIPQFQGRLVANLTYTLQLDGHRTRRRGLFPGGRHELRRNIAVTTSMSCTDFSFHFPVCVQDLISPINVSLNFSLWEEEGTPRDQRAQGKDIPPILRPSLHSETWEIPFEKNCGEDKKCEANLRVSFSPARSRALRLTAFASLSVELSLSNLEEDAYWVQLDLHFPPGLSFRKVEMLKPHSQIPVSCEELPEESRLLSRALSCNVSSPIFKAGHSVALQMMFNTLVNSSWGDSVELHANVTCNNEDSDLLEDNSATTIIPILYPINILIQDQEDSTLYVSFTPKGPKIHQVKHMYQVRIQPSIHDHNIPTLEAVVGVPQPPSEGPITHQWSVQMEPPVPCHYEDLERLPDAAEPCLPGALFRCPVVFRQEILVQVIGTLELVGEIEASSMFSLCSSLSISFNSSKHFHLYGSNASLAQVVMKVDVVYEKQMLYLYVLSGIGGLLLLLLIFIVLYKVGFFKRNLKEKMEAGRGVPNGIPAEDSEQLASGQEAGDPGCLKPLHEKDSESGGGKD
Intercellular adhesion molecule (ICAM-1), Integrin alpha-L/beta-2, sequence (P05362 whole entry): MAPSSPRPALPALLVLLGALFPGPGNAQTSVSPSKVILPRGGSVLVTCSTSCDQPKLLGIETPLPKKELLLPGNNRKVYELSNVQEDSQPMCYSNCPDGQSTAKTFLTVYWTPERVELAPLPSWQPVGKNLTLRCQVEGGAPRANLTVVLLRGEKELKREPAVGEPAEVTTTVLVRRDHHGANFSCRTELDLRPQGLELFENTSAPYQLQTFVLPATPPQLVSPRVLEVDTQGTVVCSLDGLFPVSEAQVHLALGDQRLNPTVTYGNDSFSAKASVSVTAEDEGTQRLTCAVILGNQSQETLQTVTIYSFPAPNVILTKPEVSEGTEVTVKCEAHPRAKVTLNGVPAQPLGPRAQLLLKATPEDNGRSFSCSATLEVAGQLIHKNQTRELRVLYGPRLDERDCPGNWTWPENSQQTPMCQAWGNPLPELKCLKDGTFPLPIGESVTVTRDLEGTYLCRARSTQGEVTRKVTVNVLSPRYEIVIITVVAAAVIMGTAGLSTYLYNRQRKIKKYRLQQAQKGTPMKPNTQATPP
Intercellular adhesion molecule (ICAM-1), Integrin alpha-L/beta-2, sequence (P05107 whole entry): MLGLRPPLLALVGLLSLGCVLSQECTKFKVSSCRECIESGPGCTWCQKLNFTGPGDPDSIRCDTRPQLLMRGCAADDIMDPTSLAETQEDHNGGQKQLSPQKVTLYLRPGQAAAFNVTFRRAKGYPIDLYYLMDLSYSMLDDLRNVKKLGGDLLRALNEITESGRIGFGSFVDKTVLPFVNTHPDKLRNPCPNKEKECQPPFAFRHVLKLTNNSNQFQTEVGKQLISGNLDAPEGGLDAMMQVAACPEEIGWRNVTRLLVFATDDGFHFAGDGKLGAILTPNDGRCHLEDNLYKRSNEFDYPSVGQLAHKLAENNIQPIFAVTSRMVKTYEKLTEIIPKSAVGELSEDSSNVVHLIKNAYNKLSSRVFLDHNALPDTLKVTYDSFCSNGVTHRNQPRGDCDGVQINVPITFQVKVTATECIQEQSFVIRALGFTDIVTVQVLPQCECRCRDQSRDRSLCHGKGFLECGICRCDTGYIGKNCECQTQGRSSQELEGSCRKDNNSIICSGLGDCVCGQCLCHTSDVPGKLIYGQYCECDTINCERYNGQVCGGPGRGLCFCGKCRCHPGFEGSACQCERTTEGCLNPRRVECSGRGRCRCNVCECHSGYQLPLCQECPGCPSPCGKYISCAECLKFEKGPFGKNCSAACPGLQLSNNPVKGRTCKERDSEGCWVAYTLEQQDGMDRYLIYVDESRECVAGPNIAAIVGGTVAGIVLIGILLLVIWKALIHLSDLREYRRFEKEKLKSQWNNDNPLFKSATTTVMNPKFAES
Outline: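 Secondary LFA-1/ICAM-1-mediated adhesion assay using HL-60 cells and CHO-ICAM-1 cells, with cytochalasin B as standard. IC50 in µg/mL, mean ± SEM of three determinations.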

[24] = Selectivity index, ratio of IC50 for african green monkey (Cercopithecus aethiops) Vero cells to IC50 for chloroquine-resistant Plasmodium falciparum W2; type: toxicity, cell-based; conditions: read-out: Ratio IC50
[25] = tested on: CHO; assay: Cytotoxicity against CHO cells transfected with ICAM1 by MTT assay; type: cell-based; conditions: Cricetulus griseus; outline: as §2
[26] = Selectivity index, ratio of IC50 for african green monkey (Cercopithecus aethiops) Vero cells to IC50 for chloroquine-sensitive Plasmodium falciparum D6; type: toxicity, cell-based; conditions: read-out: Ratio IC50

| Structure (SMILES) | IC50 [1] [µg/mL] | IC90 [1] [µg/mL] | Activity [2] | Activity [3] | Activity [5] [%] | IC50 [6] [ng/mL] | Activity [7] | Activity [8] | Activity [9] | IC50 [10] [ng/mL] | inhibition at 2 µM [11] [%] | IC50 [12] [µg/mL] | IC50 [13] [µg/mL] | Ratio [14] | IC50 [15] [µg/mL] | also measured |
| --- | --- | --- | --- | --- | --- | --- | --- | --- | --- | --- | --- | --- | --- | --- | --- | --- |
| N=C(N)c1ccc(OCCCCCOc2ccc(C(=N)N)cc2)cc1 [PENTAMIDINE] | 1.6 (≈ 4.7 µM) | 3.5 (≈ 10.3 µM) |  |  |  |  |  |  |  |  |  |  |  |  |  |  |
| CC[C@@H](C)C(=O)O[C@H]1C(=O)O[C@@H]2C[C@H]3C(C)=C[C@H](OC(C)=O)[C@@H](OC(C)=O)[C@]3(C)[C@H]3[C@@H](O)[C@@H](OC(C)=O)[C@]4(C)OC[C@]32[C@@H]14 | > 50 | > 50 | 1.02 | 1.14 | 100 | > 4760 | 1.03 | inactive | 0.87 | > 4760 | 0 | 10 (≈ 16.5 µM) |  |  |  | Activity [4]: inactive |
| C[C@@H]1[C@H](O)[C@@H](C)/C=C/C=C/C=C/C=C/C=C/C=C/C=C/[C@H](O[C@@H]2O[C@H](C)[C@@H](O)[C@H](N)[C@@H]2O)C[C@@H]2O[C@](O)(C[C@@H](O)C[C@@H](O)[C@H](O)CC[C@@H](O)C[C@@H](O)CC(=O)O[C@H]1C)C[C@H](O)[C@H]2C(=O)O [AMPHOTERICIN B] | 1.1 (≈ 1.19 µM) | 2.1 (≈ 2.27 µM) |  |  |  |  |  |  |  |  |  |  |  |  |  |  |
| C[C@@H]1C[C@H]2[C@@H]3CCC4=CC(=O)C=C[C@]4(C)[C@@]3(F)[C@@H](O)C[C@]2(C)[C@@]1(O)C(=O)CO [DEXAMETHASONE] |  |  |  |  |  |  |  |  |  |  |  |  | 36 (≈ 91.7 µM) | 0.69 | > 25 |  |
| CC[C@@H](C)C(=O)O[C@H]1C(=O)O[C@@H]2C[C@H]3C(C)=C[C@H](O)[C@@H](O)[C@]3(C)[C@H]3[C@@H](O)[C@@H](O)[C@]4(C)OC[C@]32[C@@H]14 | 25 (≈ 52 µM) | > 50 | 0.05 | 0.57 | 3.5 | 3.27 (≈ 0.0068 µM) | 0.09 | Active | 0.35 | 8.53 (≈ 0.0178 µM) | 96.5 | 10 (≈ 20.8 µM) | 6.5 (≈ 13.5 µM) | 0.6 | 4.2 (≈ 8.74 µM) | IC50 [16]: 0.8 µg/mL (≈ 1.66 µM); MIC [17]: 0.26 µg/mL (≈ 0.541 µM); Ratio [18]: 2.7; IC50 [19]: 1.9 µg/mL (≈ 3.95 µM); IC50 [20]: 1.7 µg/mL (≈ 3.54 µM); IC50 [21]: 0.7 µg/mL (≈ 1.46 µM); IC50 [22]: 1.9 µg/mL (≈ 3.95 µM); IC50 [23]: > 52 µM; selectivity ratio [24]: 1180; IC50 [25]: 2.5 µg/mL (≈ 5.2 µM); selectivity ratio [26]: 3060 |
| CCN(CC)CCCC(C)Nc1ccnc2cc(Cl)ccc12 (configuration not stated) [CHLOROQUINE] |  |  |  |  |  |  |  |  |  |  |  | > 10 |  |  |  |  |
